Measured values reported in ChEMBL document CHEMBL1121586, “Synthesis, biological activity, and structure--activity/toxicity relationships of a series of terphenyl analogues of hemicholinium-3 and acetyl-seco-hemicholinium-3. 3” (J Med Chem, 1980).

Assays:
[1] = Tested for terphenyl analogue in charles river CD-1 strain adult male albino mice after intraperitoneal administration.; type: ADME, organism-based; conditions: CD-1, mouse, in vivo, ip
Method in brief: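 Adult male albino Charles River CD-1 mice (20-30 g) were dosed ip with a suspension in 0.8% (w/v) sodium carboxymethylcellulose in 0.9% NaCl. The LD50 was estimated by Finney's staircase sampling method, which allows for variation in LD50 with time of day, and is reported with 95% confidence limits.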

[2] = Ratio of terphenyl LD50 doses to biphenyl analogues in charles river CD-1 strain adult male albino mice; type: ADME, organism-based; conditions: CD-1, mouse, in vivo
[3] = Ratio of terphenyl LD50 doses to biphenyl HC-3 in charles river CD-1 strain adult male albino mice; type: ADME, organism-based; conditions: CD-1, mouse, in vivo
[4] = Tested for biphenyl analogue in charles river CD-1 strain adult male albino mice after intraperitoneal administration; type: ADME, organism-based; conditions: CD-1, mouse, in vivo, ip
[5] = tested on: Mus musculus; assay: Tested for percentage mortality in charles river CD-1 strain adult male albino mice after introducing antagonist neostigmine at intraperitoneal dosage of 0.2 mg/kg, 1 min prior to compound; type: functional; design: concentration or dose not given beside the values; conditions: ip
[6] = tested on: Mus musculus; assay: Tested for percentage mortality in charles river CD-1 strain adult male albino mice after introducing antagonist choline at intraperitoneal dosage of 20 mg/kg, 1 min prior to compound; type: functional; design: concentration or dose not given beside the values; conditions: ip
[7] = tested on: Mus musculus; assay: Tested for percentage mortality in charles river CD-1 strain adult male albino mice after introducing antagonist neostigmine at intraperitoneal dosage of 0.2 mg/kg, 1 min prior to compound; b represents Least toxic; type: functional, organism-based; design: dose 0.2 mg/kg
[8] = tested on: Mus musculus; assay: Tested for percentage mortality in charles river CD-1 strain adult male albino mice after introducing antagonist choline at intraperitoneal dosage of 20 mg/kg, 1 min prior to compound; b represents Least toxic; type: functional, organism-based; design: dose 20 mg/kg
[9] = tested on: Mus musculus; assay: Tested for terphenyl analogue in charles river CD-1 strain adult male albino mice after intraperitoneal administration; b represents Least toxic; type: ADME, organism-based; conditions: in vivo, ip

Row | SMILES | LD50 [1] [mg/kg] | selectivity ratio [2] | selectivity ratio [3] | LD50 [4] [mg/kg] | mortality [5] [%] | mortality [6] [%] | Mortality [7] | Mortality [8] | LD95 [9]
1 | CCCCC[N+](C)(C)CC(=O)c1ccc(-c2ccc(-c3ccc(C(=O)C[N+](C)(C)CCCCC)cc3)cc2)cc1.[Br-].[Br-] | 5.32 | 1.38 | 32.8 | 5.6 | 100 | 80 |  |  | 
2 | C[N+](C)(CCS)CC(=O)c1ccc(-c2ccc(-c3ccc(C(=O)C[N+](C)(C)CCS)cc3)cc2)cc1.[Br-].[Br-] |  |  |  | 29.4 |  |  | Toxic | Toxic | Toxic
3 | CC(=O)SCC[N+](C)(C)CC(=O)c1ccc(-c2ccc(-c3ccc(C(=O)C[N+](C)(C)CCSC(C)=O)cc3)cc2)cc1.[Br-].[Br-] | 3.05 | 22.9 | 23.5 | 0.133 | 80 | 60 |  |  | 
4 | CCOCC[N+](C)(C)CC(=O)c1ccc(-c2ccc(-c3ccc(C(=O)C[N+](C)(C)CCOCC)cc3)cc2)cc1.[Br-].[Br-] | 16.6 | 9.02 | 127 | 1.84 | 90 | 90 |  |  | 
5 | C[N+]1(C)CCOC(O)(c2ccc(-c3ccc(-c4ccc(C5(O)C[N+](C)(C)CCO5)cc4)cc3)cc2)C1.[Br-].[Br-] (stereo not drawn) | 0.107 | 0.82 | 0.82 | 0.13 | 80 | 70 |  |  | 
6 | CC(=O)OCC[N+](C)(C)CC(=O)c1ccc(-c2ccc(-c3ccc(C(=O)C[N+](C)(C)CCOC(C)=O)cc3)cc2)cc1.[Br-].[Br-] | 0.333 | 2.66 | 2.56 | 0.125 | 20 | 30 |  |  | 
7 | CC(=O)CCC[N+](C)(C)CC(=O)c1ccc(-c2ccc(-c3ccc(C(=O)C[N+](C)(C)CCCC(C)=O)cc3)cc2)cc1.[Br-].[Br-] | 4.27 | 1.38 | 32.8 | 3.1 |  |  |  |  | 
